Measured values: ChEMBL document CHEMBL4732148 (Eur J Med Chem, 2021)
Active and inactive are the calls of the source. The calls are words filed in the database; no cut-off is given here.

Experiments:
Hepatitis C virus [1] = test: Antiviral activity against HCV infected in human Huh-7 cells assessed as reduction in viral replication at 500 nM measured within 6 hrs by luciferase reporter gene assay; assay type: functional, Hepacivirus hominis; design: scale not given: the % may be the effect or the level left; conditions: time hrs <=6
Method in brief: (§1)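 Huh7 luciferase replicon cells treated with 500 nM compound or mock for up to 48 h. Cells were lysed at various times and the lysates snap-frozen in liquid nitrogen. All lysates were then assayed for luciferase together.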

Hepatitis C virus [2] = test: Antiviral activity against HCV infected in human Huh-7 cells assessed as reduction in viral replication at 25 to 1000 nM measured after 48 hrs in presence of cytidine by luciferase reporter gene assay; assay type: functional, organism-based; conditions: Hepacivirus hominis, dose 25-1000 nM
Method in brief: (§2)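 Huh7 cells carrying an HCV luciferase replicon, grown in DMEM with 10% FBS and G418. Cells treated 48 h continuously with compound at 25–1,000 nM, either alone or together with 50 µM cytidine or 2′-deoxycytidine. Luciferase activity read in lysates. Three biological replicates, SD.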

[3] = Cytotoxicity against HEK293 cells assessed as reduction in cell viability measured after 96 hrs by celltiter-glo assay; assay type: cell-based; conditions: human, read-out: TC50
HepG2 = test: Cytotoxicity against human HepG2 cells assessed as reduction in cell viability measured after 96 hrs by celltiter-glo assay; assay type: functional; conditions: read-out: TC50 (the source's name)
Hepatitis C virus [4] = test: Antiviral activity against HCV infected in human Huh-7 cells assessed as reduction in viral replication measured after 48 hrs by luciferase reporter gene assay; assay type: functional, organism-based, Hepacivirus hominis; conditions: Huh-7, 48 h
Method in brief: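 Replicon-bearing Huh7 cells seeded at 10,000/well and allowed to attach for 24 h at 37 °C. Triplicate biological wells then treated 48 h with compound in DMEM, 10% FBS, 0.5% DMSO final. Bright-Glo luminescence expressed relative to untreated cells. IC50 from a four-parameter logistic fit.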

[5] = Stability in pH 6 aqueous buffer assessed as parent compound remaining at 200 uM measured after 4 hrs by UV spectrophotometry; assay type: physicochemical; conditions: read-out: Stabilty
Method in brief: (§3)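 Compound diluted to […] in aqueous buffers at pH 1.0, 2.0, 4.0, 6.0 or 8.0 and held 4 h at 40 °C. Intact prodrug separated by reverse-phase HPLC. 260 nm peak area after incubation compared with untreated prodrug, giving % remaining.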

[6] = Stability in pH 8 aqueous buffer assessed as parent compound remaining at 200 uM measured after 4 hrs by UV spectrophotometry; assay type: physicochemical; conditions: read-out: Stabilty; method in brief: as §3
[7] = Cytotoxicity against human BXPC-3 cells assessed as reduction in cell viability measured after 96 hrs by celltiter-glo assay; assay type: cell-based; conditions: read-out: TC50
[8] = Cytotoxicity against human MCF7 cells assessed as reduction in cell viability measured after 96 hrs by celltiter-glo assay; assay type: cell-based; conditions: read-out: TC50
[9] = Stability in pH 1 aqueous buffer assessed as parent compound remaining at 200 uM measured after 4 hrs by UV spectrophotometry; assay type: physicochemical; conditions: read-out: Stabilty; method in brief: as §3
[10] = Stability in pH 2 aqueous buffer assessed as parent compound remaining at 200 uM measured after 4 hrs by UV spectrophotometry; assay type: physicochemical; conditions: read-out: Stabilty; method in brief: as §3
[11] = Toxicity in human Huh-7 cells assessed as reduction in cell viability measured after 96 hrs by celltiter-glo assay; assay type: cell-based; conditions: read-out: TC50
[12] = Stability in pH 4 aqueous buffer assessed as parent compound remaining at 200 uM measured after 4 hrs by UV spectrophotometry; assay type: physicochemical; conditions: read-out: Stabilty; method in brief: as §3
Hepatitis C virus [13] = test: Antiviral activity against HCV infected in human Huh-7 cells assessed as reduction in viral replication at 25 to 1000 nM measured after 48 hrs in presence of deoxycytidine by luciferase reporter gene assay; assay type: functional, organism-based; conditions: Hepacivirus hominis, dose 25-1000 nM; method in brief: as §2
Hepatitis C virus [14] = test: Antiviral activity against HCV infected in human Huh-7 cells assessed as reduction in viral replication preincubated for 2 hrs followed by replacement with fresh culture medium and measured after 46 hrs by luciferase reporter gene assay; assay type: functional, organism-based, Hepacivirus hominis
Method in brief: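 HCV luciferase-replicon Huh7 cells were seeded at 10,000 cells/well and allowed 24 h to attach. Three biological replicates were exposed to graded compound in DMEM/10% FBS/0.5% DMSO for 2 h only, then the medium was replaced with fresh growth medium for 46 h at 37 °C.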

[15] = Cytotoxicity against human Huh-7 cells assessed as reduction in cell viability measured after 48 hrs in presence of ENT1 inhibitor NBTI […]; assay type: cell-based; conditions: with NBTI (ENT1 inhibitor; concentration not stated), read-out: TC50
[16] = Ratio of IC50 for antiviral activity against HCV infected in human Huh-7 cells in presence of esterase inhibitor bis-p-nitrophenyl phosphate to antiviral activity against HCV infected in human Huh-7 cells in absence of esterase inhibitor bis-p-nitrophenyl phosphate; assay type: functional, Hepacivirus hominis
Hepatitis C virus [17] = test: Antiviral activity against HCV infected in human Huh-7 cells assessed as reduction in viral replication measured after 48 hrs in presence of esterase inhibitor bis-p-nitrophenyl phosphate by luciferase reporter gene assay; assay type: functional, organism-based, Hepacivirus hominis; conditions: Huh-7, 48 h
Hepatitis C virus [18] = test: Antiviral activity against HCV infected in human Huh-7 cells assessed as reduction in viral replication at 500 nM measured after 24 to 30 hrs by luciferase reporter gene assay; assay type: functional, Hepacivirus hominis; design: scale not given: the % may be the effect or the level left; conditions: time 24-30 hrs; method in brief: as §1
Hepatitis C virus [19] = test: Antiviral activity against HCV infected in human Huh-7 cells assessed as reduction in viral replication at 500 nM measured after 48 hrs by luciferase reporter gene assay; assay type: functional, organism-based; conditions: Hepacivirus hominis; method in brief: as §1
Hepatitis C virus [20] = test: Antiviral activity against HCV infected in human Huh-7 cells assessed as reduction in viral replication at 500 nM measured after 36 hrs by luciferase reporter gene assay; assay type: functional, organism-based; conditions: Hepacivirus hominis; method in brief: as §1
Hepatitis C virus [21] = test: Synergistic antiviral activity against HCV infected in human Huh-7 cells assessed as reduction in viral replication measured after 48 hrs in presence of NS5A inhibitor daclatasvir. by luciferase reporter gene assay; assay type: functional, organism-based; conditions: Hepacivirus hominis
Method in brief: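 Replicon Huh7 cells treated 48 h with compound across 0.001–10,000 nM, each series at a fixed daclatasvir level from 0.005–0.025 nM. Luciferase read as above. A, B and C from the fits gave compound IC50 at each daclatasvir concentration, and these were plotted on an isobologram.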

[22] = Cytotoxicity against human Huh-7 cells assessed as reduction in cell viability measured after 48 hrs by celltiter-glo assay; assay type: cell-based; conditions: read-out: TC50
Hepatitis C virus [23] = test: Antiviral activity against HCV infected in human Huh-7 cells assessed as reduction in viral replication measured after 48 hrs in presence of human carboxylesterase 1/2 inhibitor benzil by luciferase reporter gene assay; assay type: functional, organism-based, Hepacivirus hominis; conditions: Huh-7, 48 h
Method in brief: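 Huh7 cells carrying an HCV luciferase-reporter replicon, grown with 10% FBS and G418, were seeded at 10,000 cells/well and left 24 h to attach. Three biological replicates were treated with graded compound in DMEM/10% FBS/0.5% DMSO with benzil present, for 48 h at 37 °C. Bright-Glo luciferase was read, and IC50 came from a four-parameter logistic fit.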

Hepatitis C virus [24] = test: Ratio of IC50 for antiviral activity against HCV infected in human Huh-7 cells assessed as reduction in viral replication preincubated for 2 hrs followed by replacement with fresh culture medium and measured after 46 hrs by luciferase reporter gene assay to IC50 for antiviral activity against HCV infected in human Huh-7 cells assessed as reduction in viral replication measured after 48 hrs by …; assay type: functional, Hepacivirus hominis
[25] = Ratio of gemcitabine TC50 to test compound TC50 for cytotoxicity against human BXPC-3 cells assessed as reduction in cell viability; assay type: cell-based
Hepatitis C virus [26] = test: Synergistic antiviral activity against HCV infected in human Huh-7 cells assessed as reduction in viral replication measured after 48 hrs in presence of NS5B inhibitor PSI-6130. by luciferase reporter gene assay; assay type: functional, organism-based; conditions: Hepacivirus hominis
[27] = Prodrug conversion assessed as human carboxylesterase 1/2-mediated gemcitabine release measured after 1 hr by HPLC analysis; assay type: ADME
[28] = Ratio of gemcitabine TC50 to test compound TC50 for cytotoxicity against human MCF7 cells assessed as reduction in cell viability; assay type: cell-based
[29] = Ratio of IC50 for antiviral activity against HCV infected in human Huh-7 cells in presence of human carboxylesterase 1/2 inhibitor benzil to antiviral activity against HCV infected in human Huh-7 cells in absence of human carboxyesterases1/2 inhibitor benzil; assay type: functional, Hepacivirus hominis

| SMILES | Activity (Hepatitis C virus [2]) | CC50 at 96 h [3] [nM] | CC50 (HepG2) [nM] | IC50 (Hepatitis C virus [4]) [nM] | remaining at 4 h, 200 µM [5] [%] | remaining at 4 h, 200 µM [6] [%] | CC50 at 96 h [7] [nM] | CC50 at 96 h [8] [nM] | remaining at 4 h, 200 µM [9] [%] | remaining at 4 h, 200 µM [10] [%] | CC50 at 96 h [11] [µM] | remaining at 4 h, 200 µM [12] [%] | Activity (Hepatitis C virus [13]) | IC50 (Hepatitis C virus [14]) [nM] | CC50 at 48 h [15] [µM] | other results |
| --- | --- | --- | --- | --- | --- | --- | --- | --- | --- | --- | --- | --- | --- | --- | --- | --- |
| Nc1ccn([C@@H]2O[C@H](CO)[C@@H](O)C2(F)F)c(=O)n1 [GEMCITABINE] | inactive | 560 | 310 | 58 | 100 | 100 | 2.9 | 67 | 79 | 88 | 3.4 | 98 | inactive | 170 | > 500 | Activity (Hepatitis C virus [1]): 50% |
| COc1cc(C(=O)Nc2ccn([C@@H]3O[C@H](CO)[C@@H](O)C3(F)F)c(=O)n2)cc(OC)c1OC | inactive | 1300 | 1700 | 49.3 | 99.5 | 82.7 | 1800 | 570 | 86 | 87 | 5.1 | 98.6 | inactive | 2800 | 398 | Ratio IC50 [16]: 1.6; IC50 (Hepatitis C virus [17]): 81 nM; Activity (Hepatitis C virus [18]): 50%; Activity (Hepatitis C virus [19]): Active; Activity (Hepatitis C virus [20]): Active; Activity (Hepatitis C virus [21]): Active; CC50 at 48 h [22]: 490 µM; IC50 (Hepatitis C virus [23]): 125 nM; Ratio IC50 (Hepatitis C virus [24]): 56; selectivity ratio [25]: ≤ 620; Activity (Hepatitis C virus [26]): Active; Drug metabolism [27]: Metabolite_Detected; selectivity ratio [28]: ≤ 24; Ratio IC50 [29]: 2.5 |
